{
  "source": "ChEMBL document CHEMBL1671650",
  "about": "“In vitro activity and preclinical profile of TMC435350, a potent hepatitis C virus protease inhibitor” (Antimicrob Agents Chemother, 2009)",
  "key": {"[1]": {"assay": "Ratio of AUC (0 to 31 hrs) in Sprague-Dawley rat spleen to AUC (0 to 31 hrs) in Sprague-Dawley rat plasma at 40 mg/kg, po administered as single dose", "format": "ADME, organism-based", "design": "dose 40 mg/kg, route oral", "summary_of_the_method": "(§1)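 Male specific-pathogen-free Sprague-Dawley rats (200–300 g), three per group, single gastric intubation at 2 ml/kg of a vitamin E TPGS–PEG 400 solution; food and water ad libitum. Plasma sampled 30 min to 31 h; tissues dissected from oral groups. LC-MS/MS (LLOQ 1 ng/ml plasma, 5 ng/g tissue); noncompartmental analysis; ratios from mean of three rats.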"}, "Yellow fever virus": {"test_system": "Yellow fever virus", "assay": "Antiviral activity against Yellow fever virus 17D infected in green monkey veroE6 cells inhibition of virus-induced cytopathic effect at 10 to 100 uM", "format": "functional, organism-based", "settings": "Vero", "summary_of_the_method": "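Virus-induced cytopathic effect inhibition assay in VeroE6 cells with YFV-17D, with a known positive control in each run; tested up to a top concentration in the 10–100 µM range.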"}, "Hepatitis C virus [2]": {"test_system": "Hepatitis C virus", "assay": "Antiviral activity against Hepatitis C virus in presence of 40% human serum"}, "[3]": {"assay": "Tmax in Sprague-Dawley rat large intestine", "format": "ADME, tissue-based", "summary_of_the_method": "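Male Sprague-Dawley rats given a single oral dose of 40 mg/kg in TPGS–PEG400, three per time point. Tissues dissected at times up to 31 h and measured by LC-MS/MS (LLOQ 5 ng/g).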"}, "[4]": {"test_system": "Human immunodeficiency virus 1", "assay": "Antiviral activity against Human immunodeficiency virus 1 3b infected in human MT4 cells at 10 to 100 uM", "format": "functional, organism-based", "summary_of_the_method": "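HIV-1 IIIB in MT-4 cells, enhanced green fluorescent protein-based read-out. Highest concentration tested 10 to 100 μM.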"}, "[5]": {"assay": "Absolute bioavailability in Sprague-Dawley rat at 40 mg/kg, po", "format": "ADME, organism-based", "settings": "in vivo", "summary_of_the_method": "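Male SPF Sprague-Dawley rats (200–300 g, n = 3/group). Oral gavage at 40 mg/kg in vitamin E TPGS–PEG 400 solution (2 ml/kg); i.v. reference was a 4 mg/kg tail-vein slow bolus in 20% hydroxypropyl-β-cyclodextrin, pH 8.0. Plasma sampled up to 31 h and assayed by LC-MS/MS (LLOQ 1 ng/ml). Noncompartmental analysis; Fabs = dose-normalized mean AUC0-∞ p.o./i.v.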"}, "[6]": {"assay": "Total plasma clearance in Sprague-Dawley rat at 4 mg/kg, iv", "format": "ADME, organism-based", "design": "dose 4 mg/kg, route intravenous", "summary_of_the_method": "(§2)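 Male SPF Sprague-Dawley rats (200–300 g), n=3. Single slow i.v. tail-vein bolus at 4 mg/kg (2 ml/kg) in 20% hydroxypropyl-β-cyclodextrin, pH 8.0. Plasma sampled 7 min to 31 h, measured by LC-MS/MS (LLOQ 1 ng/ml). Noncompartmental analysis.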"}, "Plasma": {"test_system": "Plasma", "assay": "Initial plasma concentration in Sprague-Dawley rat at 4 mg/kg, iv", "format": "ADME, organism-based", "design": "dose 4 mg/kg, route intravenous", "settings": "in vivo", "summary_of_the_method": "as §2"}, "Hepatitis C virus [7]": {"test_system": "Hepatitis C virus", "assay": "Antiviral activity against Hepatitis C virus in presence of 1 mg/ml alpha-1 acid glycoprotein"}, "[8]": {"assay": "Ratio of AUC (0 to 31 hrs) in Sprague-Dawley rat thymus to AUC (0 to 31 hrs) in Sprague-Dawley rat plasma at 40 mg/kg, po administered as single dose", "format": "ADME, organism-based", "design": "dose 40 mg/kg, route oral", "summary_of_the_method": "as §1"}, "Hepatitis C virus [9]": {"test_system": "Hepatitis C virus", "assay": "Antiviral activity against HCV 1b infected in human HuH7 cells assessed as effect on cell viability upto 5 weeks", "format": "functional, organism-based", "settings": "Hepacivirus hominis; genotype 1b; Huh-7"}, "[10]": {"assay": "Ratio of AUC (0 to 31 hrs) in Sprague-Dawley rat heart to AUC (0 to 31 hrs) in Sprague-Dawley rat plasma at 40 mg/kg, po administered as single dose", "format": "ADME, organism-based", "design": "dose 40 mg/kg, route oral", "summary_of_the_method": "as §1"}, "[11]": {"assay": "Apparent volume of distribution at steady-state in Sprague-Dawley rat at 4 mg/kg, iv", "format": "ADME, organism-based", "design": "dose 4 mg/kg, route intravenous", "settings": "in vivo", "summary_of_the_method": "as §2"}, "[12]": {"assay": "Tmax in Sprague-Dawley rat plasma at 40 mg/kg, po upto 31 hrs", "format": "ADME, organism-based", "design": "dose 40 mg/kg, route oral", "summary_of_the_method": "(§3)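 Male SPF Sprague-Dawley rats (200–300 g), three per group. Oral gavage at 40 mg/kg (2 ml/kg) in TPGS–PEG400 solution. Plasma sampled 0.5–31 h, measured by LC-MS/MS (LLOQ 1 ng/ml). Noncompartmental analysis.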"}, "Hepatitis C virus [13]": {"test_system": "Hepatitis C virus", "assay": "microbe, parasite or virus in culture"}, "[14]": {"assay": "Cytotoxicity against staphylococcal enterotoxin B-stimulated human PBMC cells", "format": "cell-based"}, "[15]": {"assay": "Cytotoxicity against human HEK293T cells upto 42 uM after 3 to 4 days by resazurin proliferation assay", "format": "cell-based", "settings": "hek-293t", "summary_of_the_method": "(§4)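 Human cell lines in DMEM with 10% heat-inactivated FBS and 2 mM L-glutamine (replicon cells plus 0.75 mg/ml G418 in maintenance). Exposed to compound for 3 to 4 days; resazurin fluorescence read-out. CC50 from inhibition curves.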"}, "[16]": {"assay": "AUC (0 to 24 hrs) in Sprague-Dawley rat at 4 mg/kg, iv", "format": "ADME, organism-based", "design": "time < 24 hr, dose 4 mg/kg, route intravenous", "settings": "plasma", "summary_of_the_method": "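Male specific-pathogen-free Sprague-Dawley rats (200-300 g), n = 3; single slow tail-vein bolus of 20% 2-hydroxypropyl-β-cyclodextrin formulation (pH 8.0) at 2 ml/kg. Plasma sampled from orbital plexus at 7 min, 20 min, 1, 3, 8, 24 and 31 h; LC-MS/MS (LLOQ 1 ng/ml); noncompartmental analysis of individual plasma profiles.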"}, "[17]": {"assay": "Cytotoxicity against human HuH7 cells infected with Hepatitis C virus subtype 1b after 3 to 4 days by resazurin proliferation assay", "format": "cell-based, Huh-7", "summary_of_the_method": "as §4"}, "[18]": {"assay": "Cytotoxicity against human HT1080 cells after 3 to 4 days by resazurin proliferation assay", "format": "cell-based, HT-1080", "summary_of_the_method": "as §4"}, "[19]": {"assay": "Half life (8 to 24 hrs) in Sprague-Dawley rat plasma at 40 mg/kg, po", "format": "ADME, organism-based", "design": "dose 40 mg/kg, route oral", "summary_of_the_method": "as §3"}, "Hepatitis C virus [20]": {"test_system": "Hepatitis C virus", "assay": "Antiviral activity against Hepatitis C virus 1b infected in human HuH7 cells assessed as viral RNA level after 72 hrs by quantitative reverse transcriptase PCR", "format": "functional, organism-based, Hepacivirus hominis", "settings": "genotype 1b, Huh-7, 72 h", "summary_of_the_method": "(§5)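 Replicon cells (Huh7-Luc at 3,000/well; con1b S2204I or 1a H77 P1496L/S2204I at 6,000/well) exposed to a dilution range for 72 h in 0.5% DMSO without G418. Lysates reverse transcribed 30 min at 42°C with an HCV 5′UTR primer and an RPL13A control. Inhibition from threshold-cycle difference versus mock; EC50 taken from the dose-response curve.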"}, "[21]": {"assay": "Cytotoxicity against human HuH7 cells upto 42 uM after 3 to 4 days by resazurin proliferation assay", "format": "cell-based", "settings": "huh-7", "summary_of_the_method": "as §4"}, "Hepatitis B virus": {"test_system": "Hepatitis B virus", "assay": "Antiviral activity against Hepatitis B virus infected in human HepG2.2.15 cells at 10 to 100 uM by quantitative PCR", "format": "functional, organism-based", "settings": "HepG2 2.2.15", "summary_of_the_method": "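HBV replication in HepG2.2.15 cells, measured by quantitative PCR. Highest concentration tested 10 to 100 μM.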"}, "Hepatitis C virus [22]": {"test_system": "Hepatitis C virus", "assay": "Antiviral activity against Hepatitis C virus 1b isolate con1 infected in human HuH7 cells assessed as viral RNA level after 72 hrs by quantitative reverse transcriptase PCR", "format": "functional, organism-based, Hepacivirus hominis", "settings": "Con1, Huh-7, 72 h", "summary_of_the_method": "as §5"}, "PBMC": {"test_system": "PBMC", "assay": "Cytostatic activity against human PBMC cells assessed as incorporation of [3H]thymidine", "format": "ADME, cell-based", "settings": "read-out: CS50 (the source's name)"}, "[23]": {"test_system": "Bovine viral diarrhea virus 1", "assay": "Antiviral activity against Bovine viral diarrhea virus 1 NADL infected in […] cells inhibition of virus-induced cytopathic effect at 10 to 100 uM", "format": "functional, organism-based", "summary_of_the_method": "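Cytopathic effect inhibition assay: BVDV-NADL in MDCK cells; WNV-NY99/1 in Vero cells. Highest concentration tested 10 to 100 μM.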"}, "[24]": {"assay": "Ratio of AUC (0 to 31 hrs) in Sprague-Dawley rat kidney to AUC (0 to 31 hrs) in Sprague-Dawley rat plasma at 40 mg/kg, po administered as single dose", "format": "ADME, organism-based", "design": "dose 40 mg/kg, route oral", "summary_of_the_method": "as §1"}},
  "note": "Active and inactive are the calls of the source.",
  "data": [
    {"compound": "COc1ccc2c(O[C@@H]3C[C@H]4C(=O)N[C@]5(C(=O)NS(=O)(=O)C6CC6)C[C@H]5/C=C\\CCCCN(C)C(=O)[C@@H]4C3)cc(-c3nc(C(C)C)cs3)nc2c1C", "note": "[SIMEPREVIR]", "values": [
      {"measurement": "Kp", "setting": "[1]", "result": 0.3},
      {"measurement": "Activity", "setting": "Yellow fever virus", "result": "inactive"},
      {"measurement": "EC50", "setting": "Hepatitis C virus [2]", "result": 11.2, "unit": "nM"},
      {"measurement": "Tmax", "setting": "[3]", "result": 8, "unit": "h"},
      {"measurement": "Activity", "setting": "[4]", "result": "inactive"},
      {"measurement": "bioavailability", "setting": "[5]", "result": 44, "unit": "%"},
      {"measurement": "clearance", "setting": "[6]", "result": 38.3, "unit": "mL/min/kg"},
      {"measurement": "Cp", "setting": "Plasma", "result": 3560, "unit": "ng/mL"},
      {"measurement": "EC50", "setting": "Hepatitis C virus [7]", "result": 11.4, "unit": "nM"},
      {"measurement": "Kp", "setting": "[8]", "result": 0.5},
      {"measurement": "Activity", "setting": "Hepatitis C virus [9]", "result": "inactive"},
      {"measurement": "Kp", "setting": "[10]", "result": 0.5},
      {"measurement": "Vd", "setting": "[11]", "result": 5.3, "unit": "L/kg"},
      {"measurement": "Tmax", "setting": "[12]", "result": 2, "unit": "h"},
      {"measurement": "EC50 ratio", "setting": "Hepatitis C virus [13]", "result": 1.7},
      {"measurement": "CC50", "setting": "[14]", "result": 33000, "unit": "nM"},
      {"measurement": "Activity", "setting": "[15]", "result": "Non-toxic"},
      {"measurement": "AUC(0-t) at 24 h", "setting": "[16]", "result": 1740, "unit": "ng·h/mL"},
      {"measurement": "CC50", "setting": "[17]", "result": 47000, "unit": "nM"},
      {"measurement": "CC50", "setting": "[18]", "result": 16000, "unit": "nM"},
      {"measurement": "half-life", "setting": "[19]", "result": 2.6, "unit": "h"},
      {"measurement": "EC50", "setting": "Hepatitis C virus [20]", "result": 13, "unit": "nM"},
      {"measurement": "EC90", "setting": "Hepatitis C virus [20]", "result": 28.7, "unit": "nM"},
      {"measurement": "Activity", "setting": "[21]", "result": "Non-toxic"},
      {"measurement": "Activity", "setting": "Hepatitis B virus", "result": "inactive"},
      {"measurement": "EC50", "setting": "Hepatitis C virus [22]", "result": 25.2, "unit": "nM"},
      {"measurement": "EC90", "setting": "Hepatitis C virus [22]", "result": 118, "unit": "nM"},
      {"measurement": "GI50", "setting": "PBMC", "result": 10000, "unit": "nM"},
      {"measurement": "Activity", "setting": "[23]", "result": "inactive"},
      {"measurement": "Kp", "setting": "[24]", "result": 0.5}
    ]}
  ]
}
